In ChEMBL document CHEMBL1148778, “Synthesis and characterization of nonsteroidal glucocorticoid receptor modulators for multiple myeloma” (J Med Chem, 2007):

How the values were obtained:
Glucocorticoid receptor [1] = biological target: T1, Glucocorticoid receptor (Homo sapiens, UniProt P04150); test: Activity at human GR expressed in NHDFneo cells assessed as inhibition of IL-6 production; type: cell-based
T1 sequence (P04150 whole entry): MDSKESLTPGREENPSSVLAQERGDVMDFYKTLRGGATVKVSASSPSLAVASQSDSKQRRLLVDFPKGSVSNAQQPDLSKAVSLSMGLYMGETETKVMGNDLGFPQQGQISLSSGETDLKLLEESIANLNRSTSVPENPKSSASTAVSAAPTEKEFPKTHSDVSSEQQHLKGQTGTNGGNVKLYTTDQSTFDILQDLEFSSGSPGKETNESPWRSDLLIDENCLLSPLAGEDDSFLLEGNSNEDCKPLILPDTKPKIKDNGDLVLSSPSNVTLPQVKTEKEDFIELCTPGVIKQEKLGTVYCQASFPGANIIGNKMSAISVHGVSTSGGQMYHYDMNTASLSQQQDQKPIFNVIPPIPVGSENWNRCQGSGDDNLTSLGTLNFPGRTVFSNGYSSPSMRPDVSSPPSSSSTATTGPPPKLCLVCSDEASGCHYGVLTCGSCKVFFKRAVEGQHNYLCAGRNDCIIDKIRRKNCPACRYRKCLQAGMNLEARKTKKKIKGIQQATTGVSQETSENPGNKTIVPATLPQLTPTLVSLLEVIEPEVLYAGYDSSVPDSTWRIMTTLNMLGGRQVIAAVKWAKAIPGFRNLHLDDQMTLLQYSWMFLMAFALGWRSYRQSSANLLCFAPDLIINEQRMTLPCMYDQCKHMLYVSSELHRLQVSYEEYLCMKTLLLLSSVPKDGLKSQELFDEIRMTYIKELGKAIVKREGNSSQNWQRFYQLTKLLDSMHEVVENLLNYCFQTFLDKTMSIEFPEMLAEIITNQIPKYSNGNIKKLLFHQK

RPMI-8226 [2] = test: Antiproliferative activity against human RPMI8226 cells after 4 days; type: functional, cell-based; details: RPMI-8226, 96 h
Glucocorticoid receptor [3] = biological target: T1, Glucocorticoid receptor; test: Agonist activity at human GR expressed in CV1 cells by GRE activation assay; type: functional, cell-based, CV-1
RPMI-8226 [4] = test: Antiproliferative activity against human RPMI8226 cells after 4 days relative to Dexamethasone; type: functional
RPMI-8226 [5] = test: Inhibition of tumor growth in human RPMI8226 cells xenografted nude mouse at 10 mg/kg, po after 4 weeks relative to Dexamethasone; type: functional
RPMI-8226 [6] = test: Inhibition of tumor growth in human RPMI8226 cells xenografted nude mouse at 3 mg/kg, po after 4 weeks relative to Dexamethasone; type: functional
[7] = biological target: T2, Mineralocorticoid receptor (Homo sapiens, UniProt P08235); test: Binding affinity to MR
T2 sequence (P08235 whole entry): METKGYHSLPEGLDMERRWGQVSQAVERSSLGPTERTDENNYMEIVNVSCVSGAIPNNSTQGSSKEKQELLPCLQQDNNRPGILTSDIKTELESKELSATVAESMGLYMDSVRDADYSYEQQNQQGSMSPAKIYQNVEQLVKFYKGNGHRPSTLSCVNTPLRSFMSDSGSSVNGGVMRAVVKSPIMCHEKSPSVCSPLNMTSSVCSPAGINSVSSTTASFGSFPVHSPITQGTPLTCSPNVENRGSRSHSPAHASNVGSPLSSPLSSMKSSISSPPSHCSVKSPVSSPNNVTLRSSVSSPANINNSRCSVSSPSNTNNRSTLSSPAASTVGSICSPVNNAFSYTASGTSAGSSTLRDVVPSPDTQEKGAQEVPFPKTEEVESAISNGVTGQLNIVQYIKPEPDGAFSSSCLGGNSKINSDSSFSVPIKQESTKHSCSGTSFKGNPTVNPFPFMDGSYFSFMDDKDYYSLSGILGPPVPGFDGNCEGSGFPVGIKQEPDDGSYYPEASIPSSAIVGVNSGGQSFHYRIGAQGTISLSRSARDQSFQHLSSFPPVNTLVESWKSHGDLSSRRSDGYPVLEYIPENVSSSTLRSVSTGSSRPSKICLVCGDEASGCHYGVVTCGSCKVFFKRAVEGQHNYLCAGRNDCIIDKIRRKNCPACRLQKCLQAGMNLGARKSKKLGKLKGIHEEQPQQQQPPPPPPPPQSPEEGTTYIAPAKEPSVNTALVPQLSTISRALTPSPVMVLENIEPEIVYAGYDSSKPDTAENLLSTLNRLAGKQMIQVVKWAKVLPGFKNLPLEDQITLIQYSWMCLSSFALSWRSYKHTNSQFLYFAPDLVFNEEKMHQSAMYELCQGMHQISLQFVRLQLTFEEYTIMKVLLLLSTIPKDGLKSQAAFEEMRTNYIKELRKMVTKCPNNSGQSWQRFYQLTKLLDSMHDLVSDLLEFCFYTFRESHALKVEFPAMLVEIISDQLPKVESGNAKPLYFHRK
Outline: (§1)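 Competitive binding assays on PR and MR. Values are means of at least three separate experiments, each with triplicate determinations, ± SEM. A value without SEM comes from a single determination.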

Glucocorticoid receptor [8] = biological target: T1, Glucocorticoid receptor; test: Binding affinity to GR
Androgen receptor = biological target: T3, Androgen receptor (Homo sapiens, UniProt P10275); test: Binding affinity to AR
T3 sequence (P10275 whole entry): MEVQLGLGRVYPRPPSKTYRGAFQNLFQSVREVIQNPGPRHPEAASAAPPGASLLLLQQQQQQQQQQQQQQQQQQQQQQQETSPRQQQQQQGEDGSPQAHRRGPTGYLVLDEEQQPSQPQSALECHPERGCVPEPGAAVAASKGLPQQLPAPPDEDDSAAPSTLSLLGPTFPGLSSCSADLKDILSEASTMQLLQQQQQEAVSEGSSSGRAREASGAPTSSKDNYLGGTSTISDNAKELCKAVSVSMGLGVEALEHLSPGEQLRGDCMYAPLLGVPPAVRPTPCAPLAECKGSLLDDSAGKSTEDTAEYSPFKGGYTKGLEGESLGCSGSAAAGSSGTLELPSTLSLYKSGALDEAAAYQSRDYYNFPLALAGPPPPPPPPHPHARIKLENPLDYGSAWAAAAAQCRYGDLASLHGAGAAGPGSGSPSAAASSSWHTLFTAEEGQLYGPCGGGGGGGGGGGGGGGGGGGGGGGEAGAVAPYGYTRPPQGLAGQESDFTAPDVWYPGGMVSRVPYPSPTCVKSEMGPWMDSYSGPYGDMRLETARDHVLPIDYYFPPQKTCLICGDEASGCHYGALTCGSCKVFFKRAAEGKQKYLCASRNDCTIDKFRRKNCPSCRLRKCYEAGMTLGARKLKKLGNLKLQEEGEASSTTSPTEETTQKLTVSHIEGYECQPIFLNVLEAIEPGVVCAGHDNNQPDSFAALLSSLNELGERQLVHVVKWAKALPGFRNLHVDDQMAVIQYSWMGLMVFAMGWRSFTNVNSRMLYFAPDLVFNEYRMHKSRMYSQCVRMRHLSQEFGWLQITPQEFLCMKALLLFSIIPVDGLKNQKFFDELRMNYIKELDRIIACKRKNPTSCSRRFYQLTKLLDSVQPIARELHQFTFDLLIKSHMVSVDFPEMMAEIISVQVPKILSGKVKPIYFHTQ

Glucocorticoid receptor [9] = biological target: T1, Glucocorticoid receptor; test: Antagonist activity at human GR expressed in CV1 cells by GRE activation assay; type: functional, cell-based, CV-1
RPMI-8226 [10] = test: Inhibition of tumor growth in human RPMI8226 cells xenografted nude mouse at 30 mg/kg, po after 4 weeks relative to Dexamethasone; type: functional
Progesterone receptor = biological target: T4, Progesterone receptor (Homo sapiens, UniProt P06401); test: Binding affinity to PR; outline: as §1
T4 sequence (P06401 whole entry): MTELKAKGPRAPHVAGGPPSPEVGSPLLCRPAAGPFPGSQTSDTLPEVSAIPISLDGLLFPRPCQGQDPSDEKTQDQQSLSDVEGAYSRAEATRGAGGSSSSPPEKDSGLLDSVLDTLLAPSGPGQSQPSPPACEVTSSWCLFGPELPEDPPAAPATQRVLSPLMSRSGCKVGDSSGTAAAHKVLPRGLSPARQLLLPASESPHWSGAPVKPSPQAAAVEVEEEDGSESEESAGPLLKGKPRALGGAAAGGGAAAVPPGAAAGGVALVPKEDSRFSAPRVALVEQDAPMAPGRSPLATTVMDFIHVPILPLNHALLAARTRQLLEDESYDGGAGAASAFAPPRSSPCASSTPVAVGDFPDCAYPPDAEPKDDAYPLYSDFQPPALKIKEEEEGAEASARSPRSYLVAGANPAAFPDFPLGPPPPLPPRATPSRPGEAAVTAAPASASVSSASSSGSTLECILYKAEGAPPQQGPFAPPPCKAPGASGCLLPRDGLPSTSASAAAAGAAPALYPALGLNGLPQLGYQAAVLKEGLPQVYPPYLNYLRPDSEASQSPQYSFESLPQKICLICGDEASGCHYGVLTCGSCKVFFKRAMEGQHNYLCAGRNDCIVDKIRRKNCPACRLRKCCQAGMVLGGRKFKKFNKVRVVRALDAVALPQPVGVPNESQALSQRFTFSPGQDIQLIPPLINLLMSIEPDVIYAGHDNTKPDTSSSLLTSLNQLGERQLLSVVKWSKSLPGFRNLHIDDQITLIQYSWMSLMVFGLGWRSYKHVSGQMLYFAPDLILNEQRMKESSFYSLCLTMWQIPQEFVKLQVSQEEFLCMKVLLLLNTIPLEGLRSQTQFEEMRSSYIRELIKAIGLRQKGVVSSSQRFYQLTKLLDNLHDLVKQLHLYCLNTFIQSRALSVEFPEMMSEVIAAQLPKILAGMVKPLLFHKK

SMILES	IC50 (Glucocorticoid receptor [1]) [nM]	IC50 (RPMI-8226 [2]) [nM]	EC50 (Glucocorticoid receptor [3]) [nM]	EC50 (Glucocorticoid receptor [9]) [nM]	Efficacy (RPMI-8226 [4]) [%]	also measured
COc1c(O)ccc2c1-c1ccc3c(c1/C(=C/c1sccc1C#N)O2)C(C)=CC(C)(C)N3	0.8	14	0.2	–	87	–
COc1c(O)ccc2c1-c1ccc3c(c1/C(=C/c1sccc1C(O)C(F)(F)F)O2)C(C)=CC(C)(C)N3 (racemic)	–	–	–	0.3	–	Efficacy (RPMI-8226 [5]): 89%; Efficacy (RPMI-8226 [6]): 52%; Ki [7]: 670 nM; Ki (Glucocorticoid receptor [8]): 1.4 nM; Ki (Androgen receptor): 1900 nM; Efficacy (RPMI-8226 [10]): 97%; Ki (Progesterone receptor): 1780 nM
CC/C=C(\C)c1ccsc1/C=C1\Oc2ccc(O)c(OC)c2-c2ccc3c(c21)C(C)=CC(C)(C)N3	6.1	22	0.5	–	94	Ki [7]: 42 nM; Ki (Glucocorticoid receptor [8]): 4.4 nM; Ki (Androgen receptor): 346 nM; Ki (Progesterone receptor): 57 nM
COc1c(O)ccc2c1-c1ccc3c(c1/C(=C/c1sccc1C(=O)C1CCCCC1)O2)C(C)=CC(C)(C)N3	–	–	–	0.4	–	–
COc1c(O)ccc2c1-c1ccc3c(c1/C(=C/c1sccc1C(=O)N1CCCCC1)O2)C(C)=CC(C)(C)N3	1	16	0.3	–	95	–
COc1c(O)ccc2c1-c1ccc3c(c1/C(=C/c1sccc1C(C)=O)O2)C(C)=CC(C)(C)N3	0.3	16	0.6	–	95	–
COc1c(O)ccc2c1-c1ccc3c(c1/C(=C/c1sccc1/C(C)=N/O)O2)C(C)=CC(C)(C)N3	1.1	9.9	5	–	96	Ki [7]: 21 nM; Ki (Glucocorticoid receptor [8]): 0.6 nM; Ki (Androgen receptor): 290 nM; Ki (Progesterone receptor): 790 nM
CCCCC(O)c1ccsc1/C=C1\Oc2ccc(O)c(OC)c2-c2ccc3c(c21)C(C)=CC(C)(C)N3 (racemic)	–	–	–	0.6	–	–
COc1c(O)ccc2c1-c1ccc3c(c1/C(=C/c1sccc1C(C)O)O2)C(C)=CC(C)(C)N3 (racemic)	–	–	–	1.3	–	Ki [7]: 410 nM; Ki (Glucocorticoid receptor [8]): 1.2 nM; Ki (Androgen receptor): 1530 nM; Ki (Progesterone receptor): 2290 nM

The next lines start with results.

IC50 (Glucocorticoid receptor [1]) [nM]	IC50 (RPMI-8226 [2]) [nM]	EC50 (Glucocorticoid receptor [3]) [nM]	EC50 (Glucocorticoid receptor [9]) [nM]	SMILES	Efficacy (RPMI-8226 [4]) [%]	also measured
1.8	27	1.4	–	COC(=O)c1ccsc1/C=C1\Oc2ccc(O)c(OC)c2-c2ccc3c(c21)C(C)=CC(C)(C)N3	95	–
0.9	18	0.5	–	COc1c(O)ccc2c1-c1ccc3c(c1/C(=C/c1sccc1CNCC(F)(F)F)O2)C(C)=CC(C)(C)N3	96	–
–	6.5	–	–	C[C@@H]1C[C@H]2[C@@H]3CCC4=CC(=O)C=C[C@]4(C)[C@@]3(F)[C@@H](O)C[C@]2(C)[C@@]1(O)C(=O)CO [DEXAMETHASONE]	100	–
1	22	1.6	–	COc1c(O)ccc2c1-c1ccc3c(c1/C(=C/c1sccc1COCCO)O2)C(C)=CC(C)(C)N3	98	–
–	–	–	0.2	COc1c(O)ccc2c1-c1ccc3c(c1/C(=C/c1sccc1C(O)C(F)(F)F)O2)C(C)=CC(C)(C)N3 (single isomer, unassigned; (+))	–	–
0.5	16	0.4	1.9	CCO/N=C(\C)c1ccsc1/C=C1\Oc2ccc(O)c(OC)c2-c2ccc3c(c21)C(C)=CC(C)(C)N3	98	–
–	–	–	1.4	COc1c(O)ccc2c1-c1ccc3c(c1/C(=C/c1sccc1C(O)C(F)(F)F)O2)C(C)=CC(C)(C)N3 (stereo in doubt; (-)-15)	–	–
